Source: ChEMBL document CHEMBL1671748, “Subinhibitory concentrations of protein synthesis-inhibiting antibiotics promote increased expression of the agr virulence regulator and production of phenol-soluble modulin cytolysins in community-associated methicillin-resistant Staphylococcus aureus” (2010)
≈ marks a conversion by molar mass, not a printed value. Calls of active or inactive are those of the source. No cut-off for these calls is given here.

Experiments:
Staphylococcus aureus [1] = assay: Antimicrobial activity against community-associated methicillin-resistant Staphylococcus aureus USA300; type: functional
Staphylococcus aureus [2] = assay: Antimicrobial activity against community-associated methicillin-resistant Staphylococcus aureus Sanger 252; type: functional
Staphylococcus aureus [3] = assay: Decrease in PSMalpha levels in Staphylococcus aureus USA300 at subinhibitory concentration after 24 hrs by RP-HPLC/ESI-MS; type: functional, organism-based
In short: (§1)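 Antibiotic at a subinhibitory concentration was added at inoculation (1:100 from precultures) into 1 ml tryptic soy broth and shaken 24 h at 200 rpm. Peptides in culture filtrates were quantified by RP-HPLC/ESI-MS in triplicate. Each concentration started at 1/10 of the published MIC and was adjusted to give minimal growth effect, judged by OD600.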

Staphylococcus aureus [4] = assay: Decrease in PSMalpha levels in Staphylococcus aureus Sanger 252 at subinhibitory concentrations after 24 hrs by RP-HPLC/ESI- MS; type: functional, organism-based
In short: (§2)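 Antibiotic was added at inoculation (1:100 from preculture) into tryptic soy broth, with an antibiotic-free control, and shaken at 200 rpm for 24 h. Sub-inhibitory levels started at 1/10 of published MICs and were adjusted to give minimal growth effect, with growth tracked by OD600. PSMs in culture filtrates were quantified in triplicate by RP-HPLC/ESI-MS and reported as mean ± SD.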

Staphylococcus aureus [5] = assay: Decrease in delta toxin levels in Staphylococcus aureus Sanger 252 at subinhibitory concentrations after 24 hrs by RP-HPLC/ESI- MS; type: functional, organism-based; in short: as §1
Staphylococcus aureus [6] = assay: Decrease in delta toxin levels in Staphylococcus aureus USA300 at subinhibitory concentrations after 24 hrs by RP-HPLC/ESI- MS; type: functional, organism-based; in short: as §1
Staphylococcus aureus [7] = assay: Decrease in PSMbeta1 levels in Staphylococcus aureus Sanger 252 at subinhibitory concentrations after 24 hrs by RP-HPLC/ESI- MS; type: functional, organism-based; in short: as §2
Staphylococcus aureus [8] = assay: Decrease in PSMbeta1 levels in Staphylococcus aureus USA300 at subinhibitory concentration after 24 hrs by RP-HPLC/ESI-MS; type: functional, organism-based; in short: as §2
[9] = molecular target: T1, Accessory gene regulator protein A (Staphylococcus aureus) (UniProt P0A0I7); assay: Activity of Quorum sensing agr in community-associated methicillin-resistant Staphylococcus aureus USA300 assessed as PSMalpha expression after 8 hrs by qRT-PCR
T1 sequence (whole entry): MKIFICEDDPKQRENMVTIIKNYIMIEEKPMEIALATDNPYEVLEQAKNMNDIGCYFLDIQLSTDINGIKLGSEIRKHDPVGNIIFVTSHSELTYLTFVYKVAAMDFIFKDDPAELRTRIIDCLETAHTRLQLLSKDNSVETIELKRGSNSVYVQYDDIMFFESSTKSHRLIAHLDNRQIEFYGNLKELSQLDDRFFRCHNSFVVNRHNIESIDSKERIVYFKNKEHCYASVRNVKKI
In short: (§3)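 LAC (USA300) was grown 8 h in shaken 125-ml flasks with antibiotic at a subinhibitory concentration. psmα and psmβ transcripts were quantified by qRT-PCR, with gyrB transcript as control, in parallel with RNAIII as the agr read-out. Run in triplicate; means ± SD.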

[10] = molecular target: T1, Accessory gene regulator protein A (Staphylococcus aureus); assay: Activity of Quorum sensing agr in community-associated methicillin-resistant Staphylococcus aureus USA300 assessed as PSMbeta expression after 8 hrs by qRT-PCR; in short: as §3
Staphylococcus aureus [11] = assay: Increase in PSMalpha levels in Staphylococcus aureus USA300 at subinhibitory concentrations after 24 hrs by RP-HPLC/ESI- MS; type: functional, organism-based; in short: as §2
Staphylococcus aureus [12] = assay: Increase in PSMalpha levels in Staphylococcus aureus Sanger 252 at subinhibitory concentrations after 24 hrs by RP-HPLC/ESI- MS; type: functional, organism-based; in short: as §1

SMILES: C/C(=C\C(=O)OCCCCCCCCC(=O)O)C[C@@H]1OC[C@H](C[C@@H]2O[C@H]2[C@@H](C)[C@H](C)O)[C@@H](O)[C@H]1O [MUPIROCIN]
- MIC (Staphylococcus aureus [1]): 0.12 µg/mL (≈ 0.24 µM)
- MIC (Staphylococcus aureus [2]): 0.25 µg/mL (≈ 0.499 µM)
- Activity (Staphylococcus aureus [3]): inactive
- Activity (Staphylococcus aureus [4]): Active
- Activity (Staphylococcus aureus [5]): Active
- Activity (Staphylococcus aureus [6]): inactive
- Activity (Staphylococcus aureus [7]): Active
- Activity (Staphylococcus aureus [8]): Active

SMILES: CO[C@H]1/C=C/O[C@@]2(C)Oc3c(C)c(O)c4c(O)c(c(/C=N/N5CCN(C)CC5)c(O)c4c3C2=O)NC(=O)/C(C)=C\C=C\[C@H](C)[C@H](O)[C@@H](C)[C@@H](O)[C@@H](C)[C@H](OC(C)=O)[C@@H]1C [RIFAMPIN]
- MIC (Staphylococcus aureus [1]): 0.004 µg/mL (≈ 0.00486 µM)
- MIC (Staphylococcus aureus [2]): 0.004 µg/mL (≈ 0.00486 µM)
- Activity (Staphylococcus aureus [5]): inactive
- Activity (Staphylococcus aureus [6]): inactive
- Activity (Staphylococcus aureus [7]): Active
- Activity (Staphylococcus aureus [8]): Active

SMILES: COc1cc(Cc2cnc(N)nc2N)cc(OC)c1OC [TRIMETHOPRIM]
- MIC (Staphylococcus aureus [1]): 0.25 µg/mL (≈ 0.861 µM)
- MIC (Staphylococcus aureus [2]): 0.25 µg/mL (≈ 0.861 µM)

SMILES: Cc1cc(NS(=O)(=O)c2ccc(N)cc2)no1 [SULFAMETHOXAZOLE]
- MIC (Staphylococcus aureus [1]): 4.75 µg/mL (≈ 18.8 µM)
- MIC (Staphylococcus aureus [2]): 4.75 µg/mL (≈ 18.8 µM)

SMILES: CN(C)[C@@H]1C(O)=C(C(N)=O)C(=O)[C@@]2(O)C(O)=C3C(=O)c4c(O)cccc4[C@@](C)(O)[C@H]3C[C@@H]12 [TETRACYCLINE]
- Activity [9]: Active
- Activity [10]: Active
- MIC (Staphylococcus aureus [1]): 1 µg/mL (≈ 2.25 µM)
- MIC (Staphylococcus aureus [2]): 1 µg/mL (≈ 2.25 µM)
- Activity (Staphylococcus aureus [11]): Active
- Activity (Staphylococcus aureus [5]): inactive
- Activity (Staphylococcus aureus [6]): inactive
- Activity (Staphylococcus aureus [7]): Active
- Activity (Staphylococcus aureus [8]): Active

SMILES: CN[C@H](CC(C)C)C(=O)N[C@H]1C(=O)N[C@@H](CC(N)=O)C(=O)N[C@H]2C(=O)N[C@H]3C(=O)N[C@H](C(=O)N[C@H](C(=O)O)c4cc(O)cc(O)c4-c4cc3ccc4O)[C@H](O)c3ccc(c(Cl)c3)Oc3cc2cc(c3O[C@@H]2O[C@H](CO)[C@@H](O)[C@H](O)[C@H]2O[C@H]2C[C@](C)(N)[C@H](O)[C@H](C)O2)Oc2ccc(cc2Cl)[C@H]1O
- Activity (Staphylococcus aureus [5]): inactive
- Activity (Staphylococcus aureus [6]): inactive
- Activity (Staphylococcus aureus [7]): Active
- Activity (Staphylococcus aureus [8]): Active

SMILES: CCC[C@@H]1C[C@@H](C(=O)N[C@@H]([C@H]2O[C@H](SC)[C@H](O)[C@@H](O)[C@H]2O)[C@H](C)Cl)N(C)C1 [CLINDAMYCIN]
- Activity [9]: Active
- Activity [10]: Active
- MIC (Staphylococcus aureus [1]): 0.12 µg/mL (≈ 0.282 µM)
- MIC (Staphylococcus aureus [2]): > 4 µg/mL
- Activity (Staphylococcus aureus [11]): Active
- Activity (Staphylococcus aureus [5]): inactive
- Activity (Staphylococcus aureus [6]): inactive
- Activity (Staphylococcus aureus [7]): Active
- Activity (Staphylococcus aureus [8]): Active

SMILES: CC[C@H]1OC(=O)[C@H](C)[C@@H](O[C@H]2C[C@@](C)(OC)[C@@H](O)[C@H](C)O2)[C@H](C)[C@@H](O[C@@H]2O[C@H](C)C[C@H](N(C)C)[C@H]2O)[C@](C)(O)C[C@@H](C)C(=O)[C@H](C)[C@@H](O)[C@]1(C)O [ERYTHROMYCIN]
- MIC (Staphylococcus aureus [1]): > 8 µg/mL
- MIC (Staphylococcus aureus [2]): > 8 µg/mL
- Activity (Staphylococcus aureus [11]): Active
- Activity (Staphylococcus aureus [5]): inactive
- Activity (Staphylococcus aureus [6]): inactive
- Activity (Staphylococcus aureus [7]): Active
- Activity (Staphylococcus aureus [8]): Active

SMILES: Cc1onc(-c2ccccc2)c1C(=O)N[C@@H]1C(=O)N2[C@@H]1SC(C)(C)[C@@H]2C(=O)O [OXACILLIN]
- Activity [9]: inactive
- Activity [10]: inactive
- MIC (Staphylococcus aureus [1]): > 16 µg/mL
- MIC (Staphylococcus aureus [2]): > 16 µg/mL
- Activity (Staphylococcus aureus [12]): inactive
- Activity (Staphylococcus aureus [3]): Active
- Activity (Staphylococcus aureus [5]): inactive
- Activity (Staphylococcus aureus [6]): Active
- Activity (Staphylococcus aureus [7]): Active
- Activity (Staphylococcus aureus [8]): Active

SMILES: CC(=O)NC[C@H]1CN(c2ccc(N3CCOCC3)c(F)c2)C(=O)O1 [LINEZOLID]
- MIC (Staphylococcus aureus [2]): 1 µg/mL (≈ 2.96 µM)
- Activity (Staphylococcus aureus [11]): Active
- Activity (Staphylococcus aureus [5]): inactive
- Activity (Staphylococcus aureus [6]): inactive
- Activity (Staphylococcus aureus [7]): Active
- Activity (Staphylococcus aureus [8]): Active

SMILES: O=C(O)c1cn(C2CC2)c2cc(N3CCNCC3)c(F)cc2c1=O [CIPROFLOXACIN]
- MIC (Staphylococcus aureus [1]): 2 µg/mL (≈ 6.04 µM)
- MIC (Staphylococcus aureus [2]): > 16 µg/mL
- Activity (Staphylococcus aureus [5]): inactive
- Activity (Staphylococcus aureus [6]): inactive
- Activity (Staphylococcus aureus [7]): Active
- Activity (Staphylococcus aureus [8]): Active
